Entries after “also recorded” stand apart in the source; their conditions may differ. Where two headings read alike, the source gives them in different places.
Key:
[1] = test system: COX-1 in human washed platelets; assay: Prostanoid; type: cell-based; conditions: 100 nM inhibitor; for effect on TxB2 synthesis by washed platelets: platelets without A549 cells
[2] = test system: COX-derived PGE2 in A549 lung adenocarcinoma cells; assay: PGE2 biosynthesis from [2H8]AA in A549 cells; type: cell-based, human; conditions: for inhibition of PGE2 synthesis: IL-1β-activated A549, 100 nM inhibitor
Procedure, shortened: (§1)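 Cells grown in DMEM with 10% FBS at 37°C, 5% CO₂, then given 1 ng/ml IL-1β for 24 h at 90% confluence to induce COX-2. In albumin-free medium, cells were preincubated for 30 min at 37°C with graded concentrations of test compound. Then 2.0 µM [²H₈]AA was added for 15 min, and the medium was harvested for GC/NICI/MS measurement of [²H₈]-PGE₂.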

[3] = test system: adenocarcinoma metastasis; conditions: cited from earlier work
[4] = test system: COX-derived PGE2 in HCA-7 colon cancer cells; assay: PGE2 biosynthesis from [2H8]AA in HCA-7 cells; type: cell-based; conditions: Homo sapiens
Procedure, shortened: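 HCA-7 cells were grown in DMEM with 10% FBS at 37°C, 5% CO₂, without IL-1β activation. In albumin-free medium, cells were preincubated for 30 min at 37°C with test compound. Then 2.0 µM [²H₈]AA was added and incubation continued for 15 min. The harvested medium was analysed by GC/NICI/MS for [²H₈]-PGE₂.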

platelet TxB2 production = assay: Serum thromboxane B2 levels in healthy volunteers; type: in vivo, human; conditions: aspirin 81 mg daily 2 weeks
[5] = test system: systemic PGE2 biosynthesis; assay: Urinary PGE-M; type: in vivo, human; conditions: for reduction in extra-platelet PGE2 production: corrected for platelet-derived PGE2, aspirin 81 mg daily 2 weeks; for reduction of urinary PGE-M levels: aspirin 81 mg daily 2 weeks
[6] = test system: COX-derived PGE2 in HCC827 lung adenocarcinoma cells; assay: PGE2 biosynthesis from [2H8]AA in HCC827 cells; type: cell-based; conditions: Homo sapiens, HCC827, read-out: IC50 for inhibition of PGE2 biosynthesis
COX-2 = target: T1, COX-2 (Homo sapiens, UniProt P35354); type: cell-based; conditions: IL-1β-activated A549, pretreated with 100 µM aspirin
T1 sequence (P35354 18-604): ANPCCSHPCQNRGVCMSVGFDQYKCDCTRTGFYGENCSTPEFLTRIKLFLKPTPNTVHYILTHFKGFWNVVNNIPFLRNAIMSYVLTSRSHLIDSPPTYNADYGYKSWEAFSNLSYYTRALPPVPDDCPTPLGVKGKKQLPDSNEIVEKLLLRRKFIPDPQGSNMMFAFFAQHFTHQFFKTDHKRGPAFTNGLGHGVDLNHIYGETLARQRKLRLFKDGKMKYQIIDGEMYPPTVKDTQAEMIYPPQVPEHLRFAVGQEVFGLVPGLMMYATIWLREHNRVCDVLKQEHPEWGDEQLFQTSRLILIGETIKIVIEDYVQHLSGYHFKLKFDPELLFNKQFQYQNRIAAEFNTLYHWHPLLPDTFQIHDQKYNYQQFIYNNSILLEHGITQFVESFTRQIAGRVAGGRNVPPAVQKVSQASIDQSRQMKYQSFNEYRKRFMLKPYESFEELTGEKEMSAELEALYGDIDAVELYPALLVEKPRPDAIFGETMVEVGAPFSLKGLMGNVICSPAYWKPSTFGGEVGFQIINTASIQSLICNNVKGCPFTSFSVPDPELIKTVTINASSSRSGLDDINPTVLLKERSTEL

[7] = test system: COX-derived PGE2 in H2122 lung adenocarcinoma cells; assay: PGE2 biosynthesis from [2H8]AA in H2122 cells; type: cell-based, human
Procedure, shortened: as §1

[8] = test system: platelet-A549 cell aggregates; type: cell-based, human; conditions: platelets from blood treated with 100 µM aspirin 40 min, washed, ADP-activated
[9] = test system: COX-derived PGE2 in HT-29 colon cancer cells; assay: PGE2 biosynthesis from [2H8]AA in HT-29 cells; type: cell-based; conditions: Homo sapiens, HT-29, read-out: IC50 for inhibition of PGE2 biosynthesis
[10] = test system: systemic PGE2 biosynthesis; conditions: ibuprofen 800 mg 4 times daily; cited from earlier work

SMILES: CS(=O)(=O)Nc1ccc([N+](=O)[O-])cc1OC1CCCCC1 [NS-398]
- effect on PGE2 production in washed platelets [1]: does not block
- effect on TxB2 synthesis by washed platelets [1]: did not inhibit; also recorded: does not block
- inhibition of PGE2 synthesis [2]: fully blocks

SMILES: CC(=O)Oc1ccccc1C(=O)O [aspirin, acetyl salicylic acid]
- hazard ratio for later metastasis ([3]; adenocarcinomas other than those of the colon): 0.47
- hazard ratio for later metastasis ([3]; colon cancers, no metastasis at diagnosis, 95% CI 0.03–0.56, p=0.007): 0.13
- reduction of development of metastases ([3]; patients who develop cancer while receiving aspirin): 69%
- IC50 ([4]; HCA-7, read-out: IC50 for inhibition of PGE2 biosynthesis): 3.9 ± 0.7 µM
- reduction of serum thromboxane B2 levels (platelet TxB2 production): 96.6%
- reduction in extra-platelet PGE2 production ([5]; females): 55.4%
- reduction of urinary PGE-M levels ([5]; healthy females): 56%
- reduction of urinary PGE-M levels ([5]; healthy males): 39%
- reduction in extra-platelet PGE2 production ([5]; males): 38.6%
- IC50 [6]: 22.5 ± 3.2 µM
- blockade of COX-2 labeling by fluorocoxib A (COX-2): effectively blocked COX-2 labeling; also recorded: inhibited COX-2 associated fluorocoxib A fluorescence
- IC50 ([2]; Homo sapiens, A549, read-out: IC50 for inhibition of PGE2 biosynthesis): 7.2 ± 1.1 µM
- IC50 ([7]; Homo sapiens, NCI-H2122, read-out: IC50 for inhibition of PGE2 biosynthesis): 15 ± 1.3 µM
- COX-2 protein expression in A549 cells [8]: still upregulated
- PGE2 production by platelet-A549 aggregates [8]: significantly inhibited; also recorded: effectively blocked
- IC50 [9]: 8.9 ± 1.2 µM

SMILES: CC(C)Cc1ccc(C(C)C(=O)O)cc1 (stereo not drawn) [ibuprofen]
- reduction of PGE2 production in humans [10]: 63%

SMILES: Cc1onc(-c2ccccc2)c1-c1ccc(S(N)(=O)=O)cc1 [valdecoxib]
- effect on TxB2 synthesis by washed platelets [1]: no effect
- inhibition at 0.1 µM ([4]; HCA-7, read-out: inhibition of PGE2 synthesis): 60%
- inhibition of PGE2 synthesis [2]: fully inhibited
- inhibition of PGE2 synthesis ([7]; H2122, 100 nM inhibitor): fully inhibited

Source: article PMC5093073 (Cancer prevention research (Philadelphia, Pa.), 2016)
